# ChEMBL document CHEMBL1145951, “Phenethyl amides as novel noncovalent inhibitors of hepatitis C virus NS3/4A protease: discovery, initial SAR, and molecular modeling” (J Med Chem, 2003)
# Starred links: 1 amine or outer side, 2 acyl side, 3 side chain; linkers in the order of their positions; H or OH if unused. Non-standard residues stand in square brackets, D forms with d. Residues, ends and D or L forms follow the SMILES beside them. ξ: configuration not given here. *: point of attachment. Dip = N[C@H](C(=O)O)C(c1ccccc1)c1ccccc1; X4 = O=C(C(=O)[*:2])[C@H](CC(F)F)N[*:1]; X1 = O=C(NOCc1ccccc1)[C@H](CC(F)F)N*; Abu(4,4-F2) = N[C@@H](CC(F)F)C(=O)O; N(Me)CH2CH2Ph = CN(CCc1ccccc1)*; Cha = N[C@@H](CC1CCCCC1)C(=O)O; NH(CH2)3Ph = c1ccc(CCCN*)cc1; NHPhenethyl = c1ccc(CCN*)cc1; X6 = c1ccc2c(c1)CC(N*)C2; ξE = NC(CCC(=O)O)C(=O)O; Cbz = O=C(OCc1ccccc1)*; Boc = CC(C)(C)OC(=O)*; NHBn = c1ccc(CN*)cc1; X2 = Clc1ccccc1CCN*; X5 = C1CCC(CCN*)CC1
# Experiments:
# [1] = target: Hepatitis C virus serine protease, NS3/NS4A (Hepatitis C virus, UniProt A3EZI9+D2K2A8); assay: (§1) Inhibitory activity against Hepatitis C NS3/NS4A protease; format: protein-complex assay, Hepacivirus hominis
# Summary of the method: (§2)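 Enzyme was the HCV NS3 protease domain with an NS4A cofactor peptide. IC50 values are means of two independent experiments, or of three to four for some series.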
# [2] = target: Hepatitis C virus serine protease, NS3/NS4A (Hepatitis C virus, UniProt D2K2A8+A3EZI9); assay: as §1; format: protein-complex assay, Hepacivirus hominis; summary of the method: as §2
# [3] = target: T1, NS3 (Hepatitis C virus, UniProt A3EZJ3, K136R); assay: Binding affinity for NS3 protease K136R; set-up: species or system Hepacivirus hominis
# [4] = target: T2, NS3 (Hepatitis C virus, UniProt A3EZJ3, K136M); assay: Binding affinity NS3 protease K136M; set-up: species or system Hepacivirus hominis
# [5] = target: T3, NS3 (Hepatitis C virus, UniProt A3EZJ3); assay: Binding affinity for wild type NS3 protease; set-up: species or system Hepacivirus hominis
# Summary of the method: (§3)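 Protease domain of HCV NS3 with NS4A cofactor peptide. Ki found from steady-state kinetics as reversible competitive inhibition. A second Ki was calculated from pre-steady-state displacement of an active-site fluorescent probe, using k_off/k_on.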
# [6] = target: T4, Neutrophil elastase (Homo sapiens, UniProt P08246); assay: Binding affinity for enzyme human leukocyte HLE
# T4 sequence (P08246 whole entry): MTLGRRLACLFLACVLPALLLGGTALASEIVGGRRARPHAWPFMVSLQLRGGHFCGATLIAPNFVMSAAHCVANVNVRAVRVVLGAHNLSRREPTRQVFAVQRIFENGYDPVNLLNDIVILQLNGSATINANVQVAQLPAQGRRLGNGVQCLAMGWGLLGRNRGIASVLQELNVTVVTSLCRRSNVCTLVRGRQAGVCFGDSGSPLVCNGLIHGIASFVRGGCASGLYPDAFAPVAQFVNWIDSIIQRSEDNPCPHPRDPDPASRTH
# [7] = target: T3, NS3; assay: Binding affinity for enzyme NS3 protease wild-type; set-up: species or system Hepacivirus hominis; summary of the method: as §3
# [8] = target: T1, NS3; assay: Binding affinity for enzyme K136R; set-up: species or system Hepacivirus hominis
# [9] = target: T2, NS3; assay: Binding affinity for enzyme K136M; set-up: species or system Hepacivirus hominis
IC50 [1],Compound,also measured
19000 nM,CC(C)COC(=O)NC(CCC(=O)O)C(=O)N[C@@H](CC(C)C)C(=O)NC(CS)C(=O)NCCc1ccccc1 (stereo partly specified),
17000 nM,COC(=O)c1ccc(CCNC(=O)C(CS)NC(=O)[C@H](CC(C)C)NC(=O)C(CCC(=O)O)NC(=O)OCC(C)C)cc1 (stereo partly specified),
3200 nM,COC(=O)c1ccc(CCNC(=O)C(CS)NC(=O)[C@H](CC(C)C)NC(=O)C(CCC(=O)O)NC(=O)OCC(C)C)c(Cl)c1 (stereo partly specified),
9200 nM,CC(C)COC(=O)NC(CCC(=O)O)C(=O)N[C@@H](CC(C)C)C(=O)NC(CS)C(=O)NCCc1cccc(C(=O)O)c1 (stereo partly specified),
6500 nM,CC(C)C[C@H](NC(=O)C(CCC(=O)O)NC(=O)OC(C)(C)C)C(=O)N[C@@H](CS)C(=O)NCCc1ccccc1Cl (stereo partly specified),
,CC(C)C[C@H](NC(=O)[C@@H](NC(=O)OC(C)(C)C)C(C)C)C(=O)N[C@@H](CC(F)F)C(=O)C(=O)O,IC50 [2]: 460 nM
,CC(C)COC(=O)NC(C(=O)N[C@@H](CC(C)C)C(=O)NC(CC(F)F)C(=O)NCCc1ccc(C(=O)O)cc1Cl)C(C)C (stereo partly specified),Ki [3]: 2300 nM; Ki [4]: 4000 nM; Ki [5]: 2100 nM
,CC(C)C[C@H](NC(=O)C(CCC(=O)O)NC(=O)OC(C)(C)C)C(=O)NC(CC(F)F)C(=O)NCCc1ccccc1Cl (stereo partly specified),Ki [6]: > 100000 nM; Ki [7]: 7300 nM; Ki [8]: 8300 nM; Ki [9]: 13500 nM
25000 nM,COC(=O)c1cccc(CCNC(=O)C(CS)NC(=O)[C@H](CC(C)C)NC(=O)C(CCC(=O)O)NC(=O)OCC(C)C)c1 (stereo partly specified),
54000 nM,COC(=O)c1ccccc1CCNC(=O)C(CS)NC(=O)[C@H](CC(C)C)NC(=O)C(CCC(=O)O)NC(=O)OCC(C)C (stereo partly specified),
> 100000 nM,CC(C)COC(=O)NC(CCC(=O)O)C(=O)N[C@@H](CC(C)C)C(=O)NC(CS)C(=O)NCCc1ccccc1C(=O)O (stereo partly specified),
700 nM,CC(C)COC(=O)NC(CCC(=O)O)C(=O)N[C@@H](CC(C)C)C(=O)NC(CS)C(=O)NCCc1ccc(C(=O)O)cc1Cl (stereo partly specified),
,CC(C)COC(=O)NC(CCC(=O)O)C(=O)N[C@@H](CC(C)C)C(=O)NC(CC(F)F)C(=O)NCCc1ccc(C(=O)O)cc1Cl (stereo partly specified),Ki [6]: > 100000 nM; Ki [7]: 600 nM; Ki [8]: 900 nM; Ki [9]: 1300 nM
40 nM,CC(=O)N[C@@H](CC(=O)O)C(=O)N[C@@H](CCC(=O)O)C(=O)N[C@H](C(=O)N[C@@H](CCC(=O)O)C(=O)N[C@@H](CC1CCCCC1)C(=O)N[C@@H](CC(F)F)C(=O)NOCc1ccccc1)C(c1ccccc1)c1ccccc1 (Ac-DE[Dip]E[Cha]-X1),
250 nM,CC(=O)N[C@@H](CC(=O)O)C(=O)N[C@@H](CCC(=O)O)C(=O)N[C@H](C(=O)N[C@@H](CCC(=O)O)C(=O)N[C@@H](CC1CCCCC1)C(=O)N[C@@H](CS)C(=O)NCc1ccccc1)C(c1ccccc1)c1ccccc1 (Ac-DE[Dip]E[Cha]C-NHBn),
7 nM,CC(=O)N[C@@H](CC(=O)O)C(=O)N[C@@H](CCC(=O)O)C(=O)N[C@H](C(=O)N[C@@H](CCC(=O)O)C(=O)N[C@@H](CC1CCCCC1)C(=O)N[C@@H](CS)C(=O)NCCc1ccccc1)C(c1ccccc1)c1ccccc1 (Ac-DE[Dip]E[Cha]C-NHPhenethyl),
2 nM,CC(=O)N[C@@H](CC(=O)O)C(=O)N[C@@H](CCC(=O)O)C(=O)N[C@H](C(=O)N[C@@H](CCC(=O)O)C(=O)N[C@@H](CC1CCCCC1)C(=O)N[C@@H](CS)C(=O)NCCc1ccccc1Cl)C(c1ccccc1)c1ccccc1 (Ac-DE[Dip]E[Cha]C-X2),
1540 nM,CC(=O)N[C@@H](CC(=O)O)C(=O)N[C@@H](CCC(=O)O)C(=O)N[C@H](C(=O)N[C@@H](CCC(=O)O)C(=O)N[C@@H](CC1CCCCC1)C(=O)N[C@@H](CS)C(=O)NCCC1CCCCC1)C(c1ccccc1)c1ccccc1 (Ac-DE[Dip]E[Cha]C-X5),
1700 nM,CC(=O)N[C@@H](CC(=O)O)C(=O)N[C@@H](CCC(=O)O)C(=O)N[C@H](C(=O)N[C@@H](CCC(=O)O)C(=O)N[C@@H](CC1CCCCC1)C(=O)N[C@@H](CS)C(=O)NC1Cc2ccccc2C1)C(c1ccccc1)c1ccccc1 (Ac-DE[Dip]E[Cha]C-X6),
70000 nM,CC(=O)N[C@@H](CC(=O)O)C(=O)N[C@@H](CCC(=O)O)C(=O)N[C@H](C(=O)N[C@@H](CCC(=O)O)C(=O)N[C@@H](CC1CCCCC1)C(=O)N[C@@H](CS)C(=O)N(C)CCc1ccccc1)C(c1ccccc1)c1ccccc1 (Ac-DE[Dip]E[Cha]C-{N(Me)CH2CH2Ph}),
210 nM,CC(=O)N[C@@H](CC(=O)O)C(=O)N[C@@H](CCC(=O)O)C(=O)N[C@H](C(=O)N[C@@H](CCC(=O)O)C(=O)N[C@@H](CC1CCCCC1)C(=O)N[C@@H](CS)C(=O)NCCCc1ccccc1)C(c1ccccc1)c1ccccc1 (Ac-DE[Dip]E[Cha]C-{NH(CH2)3Ph}),
4 nM,"CC(=O)N[C@@H](CC(=O)O)C(=O)N[C@@H](CCC(=O)O)C(=O)N[C@H](C(=O)N[C@@H](CCC(=O)O)C(=O)N[C@@H](CC1CCCCC1)C(=O)N[C@@H](CC(F)F)C(=O)NCCc1ccccc1)C(c1ccccc1)c1ccccc1 (Ac-DE[Dip]E[Cha][Abu(4,4-F2)]-NHPhenethyl)",
40 nM,"CC(=O)N[C@@H](CC(=O)O)C(=O)N[C@@H](CCC(=O)O)C(=O)N[C@H](C(=O)N[C@@H](CCC(=O)O)C(=O)N[C@@H](CC1CCCCC1)C(=O)N[C@@H](CC(F)F)C(=O)O)C(c1ccccc1)c1ccccc1 (Ac-DE[Dip]E[Cha][Abu(4,4-F2)]-OH)",
2 nM,CC(=O)N[C@@H](CC(=O)O)C(=O)N[C@@H](CCC(=O)O)C(=O)N[C@H](C(=O)N[C@@H](CCC(=O)O)C(=O)N[C@@H](CC1CCCCC1)C(=O)N[C@@H](CC(F)F)C(=O)C(=O)NCc1ccccc1)C(c1ccccc1)c1ccccc1 (Ac-DE[Dip]E[Cha][X4]-NHBn),
> 200000 nM,CC(C)C[C@H](NC(=O)[C@H](CCC(=O)O)NC(=O)OC(C)(C)C)C(=O)N[C@@H](CS)C(=O)O (Boc-Glu-Leu-Cys-OH),
> 200000 nM,CC(C)C[C@H](NC(=O)C(CCC(=O)O)NC(=O)OC(C)(C)C)C(=O)N[C@@H](CS)C(=O)NCc1ccccc1 (stereo partly drawn) (Boc-[ξE]-Leu-Cys-NHBn),
27000 nM,CC(C)C[C@H](NC(=O)C(CCC(=O)O)NC(=O)OC(C)(C)C)C(=O)N[C@@H](CS)C(=O)NCCc1ccccc1 (stereo partly drawn) (Boc-[ξE]-Leu-Cys-NHPhenethyl),
> 400000 nM,CC(C)C[C@H](NC(=O)[C@@H](NC(=O)OCc1ccccc1)C(C)C)C(=O)N[C@@H](CS)C(=O)NCCc1ccccc1 (Cbz-Val-Leu-Cys-NHPhenethyl),
